Measured values collected from several papers.
Organism: Klebsiella pneumoniae
Read-out: microbial growth

| Structure (SMILES) | technique | strain | time | MIC |
| --- | --- | --- | --- | --- |
| Cc1onc(-c2ccccc2)c1C(=O)N[C@@H]1C(=O)N2[C@@H]1SC(C)(C)[C@@H]2C(=O)O | broth dilution | ATCC700603 | – | 8 µg/mL |
| CN(C)[C@@H]1C(O)=C(C(N)=O)C(=O)[C@@]2(O)C(O)=C3C(=O)c4c(O)cccc4[C@@](C)(O)[C@H]3C[C@@H]12 | broth dilution | ATCC13883 | – | 1 µg/mL |
| CCCCCCC#Cc1cncc(-c2nnc(SCc3ccc([N+](=O)[O-])o3)n2CCCN)c1 | broth dilution | DSM30104 | – | > 64 µg/mL |
| O=C(O)c1cn(C2CC2)c2cc(N3CCNCC3)c(F)cc2c1=O | broth dilution | ATCC27736 | 16 h | 0.1 µM |
| [H]/N=C(/N)N[C@H]1[C@H](O)[C@@H](O)[C@H](O[C@@H]2O[C@@H](C)[C@](O)(C=O)[C@H]2O[C@@H]2O[C@@H](CO)[C@H](O)[C@@H](O)[C@@H]2NC)[C@@H](N/C(N)=N\[H])[C@@H]1O | broth dilution | ATCC700603 | – | > 512 µg/mL |
| CC[C@H]1OC(=O)[C@H](C)[C@@H](O[C@H]2C[C@@](C)(OC)[C@@H](O)[C@H](C)O2)[C@H](C)[C@@H](O[C@@H]2O[C@H](C)C[C@H](N(C)C)[C@H]2O)[C@](C)(O)C[C@@H](C)C(=O)[C@H](C)[C@@H](O)[C@]1(C)O | broth dilution | ATCC43816 | – | 32 µg/mL |
| CN(C)[C@@H]1C(O)=C(C(N)=O)C(=O)[C@@]2(O)C(O)=C3C(=O)c4c(O)cccc4[C@@](C)(O)[C@H]3C[C@@H]12 | broth dilution | ATCC10031 | 12 h | 0.13 µg/mL |
| CC1(C)S[C@@H]2[C@H](NC(=O)[C@H](N)c3ccc(O)cc3)C(=O)N2[C@H]1C(=O)O | broth dilution | ATCC13883 | – | > 64 µg/mL |
| CN(C)c1cc(NC(=O)CNC(C)(C)C)c(O)c2c1C[C@H]1C[C@H]3[C@H](N(C)C)C(O)=C(C(N)=O)C(=O)[C@@]3(O)C(O)=C1C2=O | broth dilution | ATCC43816 | – | < 0.5 µg/mL |
| CCCCCCC#Cc1cncc(-c2nnc(SCc3cc(C(F)(F)F)cc(C(F)(F)F)c3)n2CCCN)c1 | broth dilution | DSM30104 | – | 32 to 64 µg/mL |
| CN(C)c1ccc(O)c2c1C[C@H]1C[C@H]3[C@H](N(C)C)C(O)=C(C(N)=O)C(=O)[C@@]3(O)C(O)=C1C2=O | broth dilution | ATCC43816 | – | 1 µg/mL |
| CC1(C)S[C@@H]2[C@H](NC(=O)[C@H](N)c3ccccc3)C(=O)N2[C@H]1C(=O)O | broth dilution | ATCC700603 | – | 8 µg/mL |
| CN(C)[C@@H]1C(O)=C(C(N)=O)C(=O)[C@@]2(O)C(O)=C3C(=O)c4c(O)cccc4[C@@](C)(O)[C@H]3C[C@@H]12 | broth dilution | ATCC43816 | – | 2 µg/mL |
| CC1(C)S[C@@H]2[C@H](NC(=O)[C@H](N)c3ccccc3)C(=O)N2[C@H]1C(=O)O | broth dilution | ATCC13883 | – | > 64 µg/mL |
| CO[C@@]1(NC(=O)Cc2cccs2)C(=O)N2C(C(=O)O)=C(COC(N)=O)CS[C@@H]21 | broth dilution | ATCC43816 | – | 1 µg/mL |
| C[C@H]1[C@H](NC(=O)/C(=N\OC(C)(C)C(=O)O)c2csc(N)n2)C(=O)N1S(=O)(=O)O | broth dilution | ATCC13883 | – | 0.0625 µg/mL |
| CCCCCCC#Cc1cncc(-c2nnc(SCc3cc([N+](=O)[O-])cc([N+](=O)[O-])c3)n2CCOC2OC(CN)C(O)C2O)c1 (stereo not drawn) | broth dilution | DSM30104 | – | > 64 µg/mL |
| [H]/N=C(\N/C(=N/[H])NCCCCCCNC(=N)NC(=N)Nc1ccc(Cl)cc1)Nc1ccc(Cl)cc1 | – | ATCC4352 | – | 1 µM |
| CNC(C)C1CCC(N)C(OC2C(N)CC(N)C(OC3OCC(C)(O)C(NC)C3O)C2O)O1 (stereo not drawn) | broth dilution | ATCC13883 | – | 2 µg/mL |
| C[C@H]1COc2c(N3CCN(C)CC3)c(F)cc3c(=O)c(C(=O)O)cn1c23 | broth dilution | ATCC43816 | – | < 0.5 µg/mL |
| CCCCCCCCCCCC[N+](C)(C)Cc1ccccc1 | – | ATCC4352 | – | 8 µM |
